Residue numbers refer to the chain shown, from its start.
Tests used:
Details in all cases: stereoisomer not certain
[1] = biological target: T1, OR2J2 (Homo sapiens) (UniProt O76002)
T1 sequence (whole entry): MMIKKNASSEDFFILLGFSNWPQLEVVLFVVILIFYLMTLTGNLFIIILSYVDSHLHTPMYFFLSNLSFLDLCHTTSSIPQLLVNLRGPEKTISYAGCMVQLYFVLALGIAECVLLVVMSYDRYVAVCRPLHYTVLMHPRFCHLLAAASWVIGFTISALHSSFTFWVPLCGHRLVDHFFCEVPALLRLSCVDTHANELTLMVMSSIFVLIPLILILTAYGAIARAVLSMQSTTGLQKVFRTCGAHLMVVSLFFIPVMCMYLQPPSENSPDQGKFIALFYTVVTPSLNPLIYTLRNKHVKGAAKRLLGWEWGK
In short: (§1)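 Values were gathered from published papers (main text and supplementary material), with extra details requested from the original authors when needed, and checked for typos and inconsistencies. Each receptor–molecule pair is called responsive (active) if the original authors judged the measured signal statistically different from baseline, and non-responsive (inactive) otherwise. Assay methods varied by source, often transient mammalian cell-line luciferase assays. Recorded details include cell line, G-protein, co-transfected protein and tags.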

[2] = tested on: T2, OR2H2
T2 sequence (whole entry): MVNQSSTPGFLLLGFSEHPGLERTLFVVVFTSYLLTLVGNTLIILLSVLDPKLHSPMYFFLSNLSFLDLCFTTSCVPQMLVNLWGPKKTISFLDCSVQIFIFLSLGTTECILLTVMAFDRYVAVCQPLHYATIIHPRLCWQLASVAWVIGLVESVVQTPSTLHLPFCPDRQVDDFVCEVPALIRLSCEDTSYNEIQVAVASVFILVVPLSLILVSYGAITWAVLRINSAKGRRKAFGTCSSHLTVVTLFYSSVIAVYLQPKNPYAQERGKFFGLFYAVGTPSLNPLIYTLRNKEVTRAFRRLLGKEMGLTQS
In short: as §1

[3] = biological target: T3, OR2J1 (Homo sapiens) (UniProt Q9GZK6)
T3 sequence (whole entry): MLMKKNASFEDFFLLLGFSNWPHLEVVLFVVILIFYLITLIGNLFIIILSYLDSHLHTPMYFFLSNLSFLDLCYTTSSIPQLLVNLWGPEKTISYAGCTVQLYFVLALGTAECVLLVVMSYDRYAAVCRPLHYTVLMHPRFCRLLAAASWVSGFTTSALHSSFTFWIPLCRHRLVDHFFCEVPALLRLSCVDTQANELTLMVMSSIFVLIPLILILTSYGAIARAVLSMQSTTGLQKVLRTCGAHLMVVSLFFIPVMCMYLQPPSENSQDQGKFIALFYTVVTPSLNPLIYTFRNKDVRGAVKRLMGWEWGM
In short: as §1

[4] = tested on: T4, OR2J1 L14I V182A
T4 sequence (whole entry): T3 sequence (whole entry) with L14I, V182A
In short: as §1

[5] = tested on: T5, OR2J2
T5 sequence (whole entry): T1 sequence (whole entry) with H74Y, A111T, A146V, A218T
In short: as §1

[6] = biological target: T6, OR2J3 (Homo sapiens) (UniProt O76001)
T6 sequence (whole entry): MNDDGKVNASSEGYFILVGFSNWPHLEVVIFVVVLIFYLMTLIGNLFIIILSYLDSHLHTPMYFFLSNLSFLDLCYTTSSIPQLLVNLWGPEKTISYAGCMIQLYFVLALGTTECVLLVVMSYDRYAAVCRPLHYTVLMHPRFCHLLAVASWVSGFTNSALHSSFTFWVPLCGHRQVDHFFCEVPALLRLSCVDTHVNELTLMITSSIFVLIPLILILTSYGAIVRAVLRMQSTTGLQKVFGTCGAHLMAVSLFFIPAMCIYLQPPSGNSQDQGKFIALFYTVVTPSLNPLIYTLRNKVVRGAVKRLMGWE
In short: as §1

[7] = tested on: T7, OR2J3
T7 sequence (whole entry): T6 sequence (whole entry) with V228I, I261M
In short: as §1

[8] = biological target: T8, OR2K2 (Homo sapiens) (UniProt Q8NGT1)
T8 sequence (whole entry): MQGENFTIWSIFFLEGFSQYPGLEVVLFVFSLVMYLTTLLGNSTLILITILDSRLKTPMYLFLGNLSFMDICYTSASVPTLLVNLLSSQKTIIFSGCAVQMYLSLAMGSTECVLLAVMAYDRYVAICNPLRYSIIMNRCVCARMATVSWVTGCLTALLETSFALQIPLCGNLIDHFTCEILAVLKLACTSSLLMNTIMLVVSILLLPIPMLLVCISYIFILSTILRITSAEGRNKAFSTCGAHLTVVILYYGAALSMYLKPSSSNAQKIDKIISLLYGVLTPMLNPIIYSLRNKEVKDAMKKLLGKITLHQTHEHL
In short: as §1

[9] = biological target: T9, OR2L13 (Homo sapiens) (UniProt Q8N349)
T9 sequence (whole entry): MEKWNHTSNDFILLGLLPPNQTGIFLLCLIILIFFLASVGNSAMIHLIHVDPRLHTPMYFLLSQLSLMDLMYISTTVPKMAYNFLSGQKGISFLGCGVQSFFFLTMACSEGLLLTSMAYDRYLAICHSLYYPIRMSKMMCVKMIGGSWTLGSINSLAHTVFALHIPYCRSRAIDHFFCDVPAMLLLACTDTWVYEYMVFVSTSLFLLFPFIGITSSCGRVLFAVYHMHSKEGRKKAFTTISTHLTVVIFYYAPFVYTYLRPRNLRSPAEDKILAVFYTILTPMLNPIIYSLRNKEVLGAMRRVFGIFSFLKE
In short: as §1

[10] = biological target: T10, OR2L2 (Homo sapiens) (UniProt Q8NH16)
T10 sequence (whole entry): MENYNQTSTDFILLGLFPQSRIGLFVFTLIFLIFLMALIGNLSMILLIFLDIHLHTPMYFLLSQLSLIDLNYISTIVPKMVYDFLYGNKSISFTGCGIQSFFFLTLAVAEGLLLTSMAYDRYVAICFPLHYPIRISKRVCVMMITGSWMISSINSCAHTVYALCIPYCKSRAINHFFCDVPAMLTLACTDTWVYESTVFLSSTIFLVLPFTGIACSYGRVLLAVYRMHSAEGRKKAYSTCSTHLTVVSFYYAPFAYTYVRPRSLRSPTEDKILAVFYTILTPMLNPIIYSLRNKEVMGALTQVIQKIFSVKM
In short: as §1

[11] = biological target: T11, OR2L3 (Homo sapiens) (UniProt Q8NG85)
T11 sequence (whole entry): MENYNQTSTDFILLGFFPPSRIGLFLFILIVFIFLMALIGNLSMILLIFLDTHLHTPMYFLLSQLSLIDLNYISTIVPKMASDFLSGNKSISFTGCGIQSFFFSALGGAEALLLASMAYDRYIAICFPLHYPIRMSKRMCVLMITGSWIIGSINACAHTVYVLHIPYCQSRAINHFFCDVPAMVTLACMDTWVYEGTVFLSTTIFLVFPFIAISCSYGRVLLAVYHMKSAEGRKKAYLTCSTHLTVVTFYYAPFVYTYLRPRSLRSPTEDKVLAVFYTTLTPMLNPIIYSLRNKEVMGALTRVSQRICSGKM
In short: as §1

[12] = biological target: T12, OR2L5 (Homo sapiens) (UniProt Q8NG80)
T12 sequence (whole entry): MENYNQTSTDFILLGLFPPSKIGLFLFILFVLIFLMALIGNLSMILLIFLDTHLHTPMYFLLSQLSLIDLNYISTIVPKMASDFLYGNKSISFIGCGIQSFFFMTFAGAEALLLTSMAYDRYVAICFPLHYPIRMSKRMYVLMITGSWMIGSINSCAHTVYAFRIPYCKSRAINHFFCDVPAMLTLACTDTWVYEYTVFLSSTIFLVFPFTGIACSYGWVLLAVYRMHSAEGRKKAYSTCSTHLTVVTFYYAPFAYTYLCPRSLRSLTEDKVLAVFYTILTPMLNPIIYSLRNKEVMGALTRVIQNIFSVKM
In short: as §1

[13] = biological target: T13, OR2L8 (Homo sapiens) (UniProt Q8NGY9)
T13 sequence (whole entry): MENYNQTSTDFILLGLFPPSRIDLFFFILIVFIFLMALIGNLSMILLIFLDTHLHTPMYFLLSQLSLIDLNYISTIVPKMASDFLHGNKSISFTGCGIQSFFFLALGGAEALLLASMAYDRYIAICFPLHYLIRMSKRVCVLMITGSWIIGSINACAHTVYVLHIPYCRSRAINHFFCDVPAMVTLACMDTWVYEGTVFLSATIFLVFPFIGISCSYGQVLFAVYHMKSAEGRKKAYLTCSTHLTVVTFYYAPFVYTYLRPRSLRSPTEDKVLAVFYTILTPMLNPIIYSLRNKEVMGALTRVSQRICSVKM
In short: as §1

[14] = biological target: T14, OR2M2 (Homo sapiens) (UniProt Q96R28)
T14 sequence (whole entry): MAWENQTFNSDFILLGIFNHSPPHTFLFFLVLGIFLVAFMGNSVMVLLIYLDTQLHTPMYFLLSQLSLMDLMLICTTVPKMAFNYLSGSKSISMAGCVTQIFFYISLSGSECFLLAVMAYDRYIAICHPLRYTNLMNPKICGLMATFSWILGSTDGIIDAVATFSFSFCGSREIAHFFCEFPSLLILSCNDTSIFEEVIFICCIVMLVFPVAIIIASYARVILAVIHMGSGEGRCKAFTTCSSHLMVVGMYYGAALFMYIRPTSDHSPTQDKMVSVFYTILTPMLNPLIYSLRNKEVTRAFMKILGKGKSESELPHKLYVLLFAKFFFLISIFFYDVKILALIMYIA
In short: as §1

[15] = biological target: T15, OR2M3 (Homo sapiens) (UniProt Q8NG83)
T15 sequence (whole entry): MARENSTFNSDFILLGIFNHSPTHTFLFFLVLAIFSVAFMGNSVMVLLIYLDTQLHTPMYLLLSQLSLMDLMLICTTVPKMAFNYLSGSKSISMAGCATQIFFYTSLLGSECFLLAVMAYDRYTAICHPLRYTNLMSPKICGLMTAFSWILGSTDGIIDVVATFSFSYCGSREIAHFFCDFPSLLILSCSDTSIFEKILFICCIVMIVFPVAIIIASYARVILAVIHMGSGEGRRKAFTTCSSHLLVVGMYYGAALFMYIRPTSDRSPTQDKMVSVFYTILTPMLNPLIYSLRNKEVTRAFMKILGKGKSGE
In short: as §1

[16] = tested on: OR2M3 A216T
In short: as §1

[17] = tested on: OR2M3 A33G M144T
In short: as §1

[18] = tested on: OR2M3 A33G
In short: as §1

Measured: odorant receptor agonist call

OR2M3 A216T, sequence (as listed by the source, stated change not applied): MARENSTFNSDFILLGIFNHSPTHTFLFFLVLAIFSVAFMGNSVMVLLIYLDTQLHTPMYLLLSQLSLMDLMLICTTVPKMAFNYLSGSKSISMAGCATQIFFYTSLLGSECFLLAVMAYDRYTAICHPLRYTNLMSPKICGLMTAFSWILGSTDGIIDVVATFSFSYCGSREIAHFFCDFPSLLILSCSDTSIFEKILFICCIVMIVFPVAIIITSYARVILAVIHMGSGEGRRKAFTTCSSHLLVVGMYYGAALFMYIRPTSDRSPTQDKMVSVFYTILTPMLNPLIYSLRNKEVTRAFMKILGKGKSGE
OR2M3 A33G, sequence (as listed by the source, stated change not applied): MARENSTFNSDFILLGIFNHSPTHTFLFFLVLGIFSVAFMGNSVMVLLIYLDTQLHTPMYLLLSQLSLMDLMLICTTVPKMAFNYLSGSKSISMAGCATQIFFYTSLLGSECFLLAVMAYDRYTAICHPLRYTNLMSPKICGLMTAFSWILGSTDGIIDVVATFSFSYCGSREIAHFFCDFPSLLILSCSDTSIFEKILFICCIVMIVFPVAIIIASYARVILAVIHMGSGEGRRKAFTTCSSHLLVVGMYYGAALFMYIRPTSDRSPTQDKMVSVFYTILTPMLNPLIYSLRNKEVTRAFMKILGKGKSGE

CCCC(=O)C(C)=O
inactive: [1]

O=C1Cc2ccccc2O1
inactive: [1]

CC(=O)OCC=C(C)C
inactive: [1]

COc1cc(C(=O)O)ccc1O
inactive: [1]

CCCC(C)=O
inactive: [1]

CC1=NC(C)C(C)S1 (centres undefined)
not listed: [1] | [16] | [17] | [18]
inactive: all other assays above

CCCCCO
inactive: [1]

CC1CCCCCCCCCCCCC(=O)C1 (centres undefined)
inactive: [3] | [1] | [6] | [8] | [9] | [11] | [12] | [13] | [14] | [15]

CCCCCCCCCCO
active: [1]

CC(=O)c1c(C)c([N+](=O)[O-])c(C(C)(C)C)c([N+](=O)[O-])c1C
inactive: [3] | [1] | [6] | [8] | [9] | [11] | [12] | [13] | [14] | [15]

CCC(C(=O)O)c1ccccc1 (centres undefined)
inactive: [1]

CCCCCCC(C)=O
inactive: [1]

CCCCCC(=O)CC
inactive: [1]

c1ccccc1
inactive: [1]

CCCC(S)CCOC(C)=O (centres undefined)
not listed: [1] | [16] | [17] | [18]
inactive: all other assays above

CCCCCC(=O)C(C)C(C)=O (centres undefined)
not listed: [2] | [4] | [5] | [7] | [16] | [17] | [18]
inactive: all other assays above

CCCCCCC=CCCC=O
not listed: [5] | [16] | [17] | [18]
inactive: all other assays above

CCCCC(S)C(C)CO (centres undefined)
not listed: [2] | [4] | [5] | [7] | [16] | [17] | [18]
inactive: all other assays above

CCC(S)C(C)CO (centres undefined)
active: [15] | [16] | [18]
not listed: [2] | [4] | [5] | [7]
inactive: all other assays above
